In paper PMC5412920 (Journal of Clinical Pharmacology, 2016):
Where two headings read alike, the source gives them in different places.

Columns and labels:
[1] = Hepatic impairment study: safety and tolerability; assay type: in vivo, human
Method in brief: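 Adverse events were collected from screening until follow-up at 7–14 days postdose and coded by System Organ Class and preferred term (MedDRA 17.0). Vital signs, ECGs and clinical laboratory tests were also recorded. Single fasted oral doses were 50 mg (mild), 50 or 25 mg (moderate), 20 mg (severe Child-Pugh) and 50 mg (healthy).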

[2] = Renal impairment study: excretion in urine and blood dialysate; assay type: in vivo, human
Method in brief: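 Subjects were ESRD patients on haemodialysis or healthy subjects with creatinine clearance >80 mL/min, each given 50 mg orally while fasted. ESRD patients were dosed once after dialysis and, after a washout of ≥7 days, once 1 h before dialysis. Urine was collected predose and in intervals to 72 h. Dialysate spot samples were taken every 30 min, and parameters were derived by the area under the excretion rate curve method. Analysis was by LC-MS/MS.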

[3] = Hepatic impairment study: excretion in urine; assay type: in vivo, human
Method in brief: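 Urine from hepatic-impairment and healthy subjects was collected at −12 to 0 h predose, then 0–6, 6–12, 12–24, 24–36 and 36–48 h, and every 24 h to 120 h after a single oral dose. Dosing followed an overnight fast, with fasting until 4 h postdose. Analytes were measured by LC-MS/MS (positive electrospray, MRM) against carbon-13 internal standards.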

[4] = cited from earlier work
[5] = assay type: in vivo, human; conditions: for AUCu, geometric least-squares mean / Cmax,u, geometric least-squares mean / AUCu / Cmax,u: unbound
[6] = Renal impairment study: safety and tolerability; assay type: in vivo, human
Method in brief: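 In the renal-impairment study, adverse events were recorded from screening until follow-up and coded by System Organ Class and preferred term (MedDRA 17.0). Vital signs, ECGs and clinical laboratory tests were also recorded. All subjects received a single fasted oral 50 mg dose. Healthy subjects returned for follow-up 3–7 days later.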

[7] = Unbound fraction in plasma; assay type: in vitro ADME, human; conditions: human, plasma, oral, fu,av, hepatic impairment study, median (min-max)
Method in brief: (§1)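 Unbound fraction was measured in human plasma by ultrafiltration after a single oral dose. Ultrafiltrate was analysed by LC-MS/MS in MRM mode with carbon-13 internal standards. Within each subject, the mean percentage unbound from 3 results was applied to all of that subject's samples to give the average fraction unbound (fu,av).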

plasma proteins = assay: Unbound fraction in plasma; assay type: in vitro ADME, human
Method in brief: as §1

[8] = assay type: in vivo, human; conditions: for tmax / half-life: human, plasma, oral; for tmax: median (min-max); for half-life: arithmetic mean (SD); for AUCu/dose, geometric least-squares mean / Cmax,u/dose, geometric least-squares mean: unbound
MEK1 = conditions: cited from earlier work
[9] = severe hepatic impairment, 20 mg
[10] = non-Asian patients, 75 mg twice daily, used as exposure limit
[11] = healthy subjects, 50 mg, geometric mean (gCV%)
[12] = ESRD, treatment period 1 (50 mg after dialysis), geometric mean (gCV%)
[13] = moderate hepatic impairment, 50 or 25 mg

Compound: Cn1cnc2c(F)c(Nc3ccc(Br)cc3Cl)c(C(=O)NOCCO)cc21 [Selumetinib]
- most frequently reported AEs, diarrhea and vomiting, each ([1]; all 32 subjects (N = 2 each)): 6.3%
- subjects reporting at least 1 AE ([1]; all 32 subjects, mild or moderate severity): 15.6%
- tolerability ([1]; single oral dose 20-50 mg): well tolerated
- dose excreted in dialysate ([2]; ESRD, dosed 1 h before dialysis): 0.92%
- fraction excreted in urine ([2]; healthy subjects, 50 mg): 0.49%
- clearance ([2]; human, blood dialysate, oral, 50 mg): 9.63 mL/min
- dialysis clearance in ESRD as percentage of CL/F in the healthy subjects group ([2]; in vivo): approximately 3%
- dose excreted in urine ([3]; healthy subjects, 50 mg): 0.44%
- dose excreted in urine ([3]; mild hepatic impairment, 50 mg): 0.46%
- dose excreted in urine ([3]; moderate hepatic impairment): 0.50%
- dose excreted in urine [3, 9]: 0.90%
- dose linearity of pharmacokinetics ([4]; healthy volunteers): linear pharmacokinetics up to 75 mg
- mean steady-state AUC(0-12) [4, 10]: 4736 ng·h/mL
- mean steady-state Cmax [4, 10]: 1307 ng/mL
- AUC lower in the ESRD group (dosed post dialysis) vs healthy subjects ([5]; 50 mg): 28%
- AUC lower when dosed before vs after dialysis ([5]; ESRD, 50 mg): 17%
- Cmax lower when dosed before vs after dialysis ([5]; ESRD, 50 mg): 30%
- CL/F [5, 11]: 19.1 L/h
- Cmax ([5]; human, plasma, oral, 50 mg, Cmax, healthy subjects, geometric mean (gCV%)): 863 ng/mL
- half-life ([5]; human, plasma, oral, 50 mg, t1/2, healthy subjects, arithmetic mean (SD)): 7.34 h
- AUCu, geometric least-squares mean ([5]; ESRD, treatment period 1): 10.25 ng·h/mL
- Cmax,u, geometric least-squares mean ([5]; ESRD, treatment period 1): 3.95 ng/mL
- AUCu [5, 12]: 10.3 (20.1) ng·h/mL
- Cmax,u [5, 12]: 3.95 (34.7) ng/mL
- AUCu, geometric least-squares mean ([5]; healthy subjects): 10.55 ng·h/mL
- Cmax,u, geometric least-squares mean ([5]; healthy subjects): 3.48 ng/mL
- AUCu [5, 11]: 10.6 (23.0) ng·h/mL
- Cmax,u [5, 11]: 3.48 (42.5) ng/mL
- AEs reported ([6]; healthy subjects, 50 mg): No AEs were reported
- tolerability ([6]; single oral dose 50 mg): well tolerated
- fraction unbound ([7]; 20 mg, severe impairment): 0.0065
- fraction unbound ([7]; 50 mg, healthy subjects): 0.0035
- fraction unbound ([7]; 50 mg, mild impairment): 0.0028
- fraction unbound ([7]; 50 mg, moderate impairment, 50 mg dose only): 0.003
- difference of unbound fraction compared with healthy subjects (plasma proteins; hepatic impairment study, mild or moderate impairment): ≤ 20%
- increase in the unbound fraction compared with healthy subjects (plasma proteins; hepatic impairment study, severe impairment): ~90%
- fraction unbound (plasma proteins; human, plasma, oral, 50 mg, fu,av, renal impairment study, healthy subjects, median (min-max)): 0.004
- AUC/dose, geometric least-squares mean ([8]; healthy subjects, 50 mg): 53.64 ng·h/mL/mg
- Cmax/dose, geometric least-squares mean ([8]; healthy subjects, 50 mg): 18.88 ng/mL/mg
- tmax ([8]; 20 mg, severe hepatic impairment): 1 h
- half-life ([8]; 50 mg, t1/2, healthy subjects): 8.02 h
- half-life ([8]; 50 mg, t1/2, mild hepatic impairment): 7.72 h
- half-life ([8]; 50 mg, t1/2, moderate hepatic impairment, 50 mg dose only): 9.92 h
- tmax ([8]; 50 mg, healthy subjects): 1 h
- tmax ([8]; 50 mg, mild hepatic impairment): 1.25 h
- tmax ([8]; 50 mg, moderate hepatic impairment, 50 mg dose only): 1 h
- AUC/dose lower than in healthy subjects ([8]; mild hepatic impairment): 14%
- Cmax/dose lower than in healthy subjects ([8]; mild hepatic impairment): 22%
- AUC/dose, geometric least-squares mean ([8]; mild hepatic impairment, 50 mg): 45.93 ng·h/mL/mg
- Cmax/dose, geometric least-squares mean ([8]; mild hepatic impairment, 50 mg): 14.82 ng/mL/mg
- AUC/dose higher than in healthy subjects ([8]; moderate hepatic impairment): 59%
- Cmax/dose higher than in healthy subjects ([8]; moderate hepatic impairment): 25%
- AUC/dose, geometric least-squares mean [8, 13]: 85.11 ng·h/mL/mg
- Cmax/dose, geometric least-squares mean [8, 13]: 23.57 ng/mL/mg
- AUC/dose higher than in healthy subjects ([8]; severe hepatic impairment): 57%
- AUC/dose, geometric least-squares mean [8, 9]: 84.29 ng·h/mL/mg
- Cmax/dose, geometric least-squares mean [8, 9]: 18.53 ng/mL/mg
- AUCu/dose, geometric least-squares mean ([8]; healthy subjects, 50 mg): 0.1837 ng·h/mL/mg
- Cmax,u/dose, geometric least-squares mean ([8]; healthy subjects, 50 mg): 0.06473 ng/mL/mg
- AUCu/dose, geometric least-squares mean ([8]; mild hepatic impairment, 50 mg): 0.1271 ng·h/mL/mg
- Cmax,u/dose, geometric least-squares mean ([8]; mild hepatic impairment, 50 mg): 0.04094 ng/mL/mg
- AUCu/dose, geometric least-squares mean [8, 13]: 0.2585 ng·h/mL/mg
- Cmax,u/dose, geometric least-squares mean [8, 13]: 0.07165 ng/mL/mg
- AUCu/dose, geometric least-squares mean [8, 9]: 0.5828 ng·h/mL/mg
- Cmax,u/dose, geometric least-squares mean [8, 9]: 0.1280 ng/mL/mg

Compound: Cn1cnc2c(F)c(Nc3ccc(Br)cc3Cl)c(C(N)=O)cc21 [selumetinib amide]
- less active than selumetinib (MEK1): up to 50 fold
- plasma concentrations ([5]; renal impairment study, largely below the lower limit of quantification): < 2 ng/mL
- plasma concentrations ([8]; hepatic impairment study, largely below the lower limit of quantification): < 2 ng/mL
